What was measured:
[1] = biological target: 5-hydroxytryptamine receptor 1B (Homo sapiens, UniProt P28222); test: Binding affinity in CHO-K1 cells transfected with human recombinant 5-hydroxytryptamine 1B receptor; format: cell-based
[2] = biological target: 5-hydroxytryptamine receptor 1D (Homo sapiens, UniProt P28221); test: Binding affinity in CHO-K1 cells transfected with human 5-hydroxytryptamine 1D receptor; format: cell-based
In short: (§1)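 Competition binding on CHO-K1 cells stably transfected with human recombinant 5HT1D, 5HT1F or 5HT1A receptors; reported as pIC50, means of duplicates.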

Oryctolagus cuniculus [3] = organism: Oryctolagus cuniculus; test: (§2) Relative binding affinity in rabbit saphenous vein functional assay compared to 5-HT; settings: read-out: pA2 (converted)
Oryctolagus cuniculus [4] = organism: Oryctolagus cuniculus; test: as §2
Cavia porcellus [5] = organism: Cavia porcellus; test: Ability to inhibit [125I]- albumin extravasation into dura following electrical stimulation of trigeminal ganglion of Guinea pig; format: functional
In short: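 Pentobarbitone-anaesthetised (50 mg/kg ip), ventilated guinea pigs kept at 37 °C; single jugular iv bolus of 0.01, 0.03 or 0.1 µg/kg or saline vehicle. 5 min later, [125I]BSA 50 µCi/kg iv. After another 5 min, one trigeminal ganglion was stimulated for 5 min (5 pulses/s, 5 ms, 1.2 mA). Dura gamma-counted as cpm/mg wet weight; stimulated/unstimulated ratio, mean ± SEM; vehicle controls run daily.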

Oryctolagus cuniculus [6] = organism: Oryctolagus cuniculus; test: Binding affinity towards rabbit saphenous vein value in parenthesis represents intrinsic activity for RbSv;(1 for 5-HT); format: functional
[7] = Oral bioavailability in human; format: ADME, organism-based; settings: in vivo
Oryctolagus cuniculus [8] = organism: Oryctolagus cuniculus; settings: Saphenous vein
[9] = Oral bioavailability in rat; format: ADME, organism-based; settings: in vivo
[10] = Beta phase half life was determined in rat; format: ADME, organism-based; settings: in vivo
Cavia porcellus [11] = organism: Cavia porcellus; test: Ability to inhibit [125I]- albumin extravasation into dura following electrical stimulation of trigeminal ganglion; format: functional
In short: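 Anesthetized guinea pigs (pentobarbitone 50 mg/kg ip, 37 °C, ventilated) got a single iv jugular bolus (0.01, 0.03 or 0.1 µg/kg; vehicle 0.9% saline). 5 min later 50 µCi/kg [125I]BSA iv; after another 5 min, unilateral trigeminal ganglion stimulation for 5 min (5 pulses/s, 5 ms, 1.2 mA). Dural cpm/mg wet weight was expressed as stimulated/unstimulated ratio, mean ± SEM.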

[12] = Volume distribution in rat; format: ADME, organism-based; settings: in vivo
[13] = biological target: T1, 5-hydroxytryptamine receptor 1F (Homo sapiens, UniProt P30939); test: Binding affinity towards human recombinant 5-hydroxytryptamine 1F receptor; in short: as §1
T1 sequence (P30939 whole entry): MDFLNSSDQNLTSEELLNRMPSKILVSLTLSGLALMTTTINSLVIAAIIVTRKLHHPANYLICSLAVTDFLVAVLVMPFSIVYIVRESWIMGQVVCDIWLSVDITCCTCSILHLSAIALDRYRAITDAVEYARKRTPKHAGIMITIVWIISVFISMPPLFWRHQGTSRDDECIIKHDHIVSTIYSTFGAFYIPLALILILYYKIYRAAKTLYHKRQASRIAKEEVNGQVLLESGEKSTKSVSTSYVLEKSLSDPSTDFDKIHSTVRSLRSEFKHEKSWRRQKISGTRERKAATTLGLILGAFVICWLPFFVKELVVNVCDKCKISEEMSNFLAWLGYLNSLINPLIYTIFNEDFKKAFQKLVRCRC

[14] = Plasma clearance in rat; format: ADME, organism-based
[15] = biological target: T2, 5-hydroxytryptamine receptor 1A (Homo sapiens, UniProt P08908); test: binding affinity towards human recombinant 5-hydroxytryptamine 1A receptor; in short: as §1
T2 sequence (P08908 whole entry): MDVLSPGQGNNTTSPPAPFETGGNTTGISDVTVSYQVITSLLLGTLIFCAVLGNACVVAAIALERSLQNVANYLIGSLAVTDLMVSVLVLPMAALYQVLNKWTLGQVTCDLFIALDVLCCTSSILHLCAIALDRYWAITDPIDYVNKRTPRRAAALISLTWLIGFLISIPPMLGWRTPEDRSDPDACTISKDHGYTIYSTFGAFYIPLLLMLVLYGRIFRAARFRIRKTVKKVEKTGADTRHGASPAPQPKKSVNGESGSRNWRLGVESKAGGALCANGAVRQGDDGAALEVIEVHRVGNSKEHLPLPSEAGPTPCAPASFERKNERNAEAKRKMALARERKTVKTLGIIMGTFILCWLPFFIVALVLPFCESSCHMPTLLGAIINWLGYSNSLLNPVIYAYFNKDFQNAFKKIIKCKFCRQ

Sequence of 5-hydroxytryptamine receptor 1B (P28222 whole entry): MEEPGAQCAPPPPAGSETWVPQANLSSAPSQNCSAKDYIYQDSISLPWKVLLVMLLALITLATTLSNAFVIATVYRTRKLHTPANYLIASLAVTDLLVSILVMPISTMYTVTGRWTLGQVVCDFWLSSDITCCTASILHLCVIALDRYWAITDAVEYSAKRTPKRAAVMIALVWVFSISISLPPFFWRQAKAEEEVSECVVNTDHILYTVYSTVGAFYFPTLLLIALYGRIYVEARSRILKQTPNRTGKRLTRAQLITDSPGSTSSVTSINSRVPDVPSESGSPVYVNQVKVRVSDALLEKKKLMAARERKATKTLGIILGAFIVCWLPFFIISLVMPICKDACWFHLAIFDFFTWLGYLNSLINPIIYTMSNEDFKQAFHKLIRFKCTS
Sequence of 5-hydroxytryptamine receptor 1D (P28221 whole entry): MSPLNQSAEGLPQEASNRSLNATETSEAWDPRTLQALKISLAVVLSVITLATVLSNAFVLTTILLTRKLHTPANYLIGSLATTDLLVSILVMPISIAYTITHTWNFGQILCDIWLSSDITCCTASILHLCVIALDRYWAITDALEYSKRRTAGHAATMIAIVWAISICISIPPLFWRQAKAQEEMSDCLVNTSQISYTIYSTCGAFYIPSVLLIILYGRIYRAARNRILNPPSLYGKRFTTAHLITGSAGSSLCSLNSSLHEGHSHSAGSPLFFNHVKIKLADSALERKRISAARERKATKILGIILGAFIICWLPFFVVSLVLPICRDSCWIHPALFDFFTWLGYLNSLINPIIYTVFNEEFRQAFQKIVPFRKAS

SMILES | IC50 [1] [nM] | IC50 [2] [nM] | Kb (Oryctolagus cuniculus [3]) [nM] | pA50 (Oryctolagus cuniculus [4]) | further results
CN(C)[C@H]1C[C@H](c2c[nH]c3ccc(CCN4C(=O)c5ccccc5C4=O)cc32)C1 | 204 | 195 | 170 |  | 
CC1(C)NC(=O)N(CCc2ccc3[nH]cc([C@H]4C[C@H](N)C4)c3c2)C1=O | 1120 | 501 | 2690 |  | 
CN(C)[C@H]1C[C@H](c2c[nH]c3ccc(CCN4C(=O)NC(C)(C)C4=O)cc32)C1 | 1200 | 1480 | 891 |  | 
CN1C(=O)OCC1Cc1ccc2[nH]cc([C@H]3C[C@H](N(C)C)C3)c2c1 (stereo in doubt; 34) [listing 1 of 2 here] |  |  |  | 4.85 | 
Cc1noc(Cc2ccc3[nH]cc([C@H]4C[C@H](N(C)C)C4)c3c2)n1 | 1510 | 933 | 7590 |  | 
CN(C)[C@H]1C[C@H](c2c[nH]c3ccc(CC4COC(=O)N4)cc32)C1 (stereo in doubt; 31) [listing 1 of 2 here] | 562 | 170 |  |  | 
CN(C)[C@H]1C[C@H](c2c[nH]c3ccc(CN4C(=O)NC(C)(C)C4=O)cc32)C1 | 3800 | 3090 | 589 |  | 
CNS(=O)(=O)Cc1ccc2[nH]cc(C[C@H]3CCCN3C)c2c1 | 14.5 | 7.24 |  |  | ED50 (Cavia porcellus [5]): 0.1 µg/kg; pA50 (Oryctolagus cuniculus [6]): 6.33
CN(C)[C@H]1C[C@H](c2c[nH]c3ccc(Oc4ccccc4)cc32)C1 | 97.7 | 64.6 | 240 |  | 
N[C@H]1C[C@H](c2c[nH]c3ccc(CC4COC(=O)N4)cc32)C1 (stereo in doubt; 23) [listing 1 of 2 here] |  |  |  | 6.42 | 
N[C@H]1C[C@H](c2c[nH]c3ccc(Oc4ccccc4)cc32)C1 | 9.55 | 14.5 |  | < 6.5 | 
N[C@H]1C[C@H](c2c[nH]c3ccc(CC4COC(=O)N4)cc32)C1 (stereo in doubt; 23) [listing 2 of 2 here] | 18.2 | 3.63 |  |  | 
CN(C)[C@H]1C[C@H](c2c[nH]c3ccc(CC4COC(=O)N4)cc32)C1 (stereo in doubt; 1) [listing 1 of 2 here] |  |  |  | 5.72 | 
CN(C)CCc1c[nH]c2ccc(C[C@H]3COC(=O)N3)cc12 [ZOLMITRIPTAN] | 6.17 | 2.82 |  | 6.8 | ED50 (Cavia porcellus [5]): ~12 µg/kg; bioavailability [7]: 40%
CN1C(=O)OCC1Cc1ccc2[nH]cc([C@H]3C[C@H](N(C)C)C3)c2c1 (stereo in doubt; 30) [listing 1 of 2 here] |  |  |  | 5.21 | 
CN(C)[C@H]1C[C@H](c2c[nH]c3ccc(CCN4C(=O)CNC4=O)cc32)C1 |  |  | 1910 |  | 
CN[C@H]1C[C@H](c2c[nH]c3ccc(CC4COC(=O)N4)cc32)C1 (stereo partly specified) | 32.4 | 7.08 |  | 6.18 | 

SMILES | IC50 [1] [nM] | IC50 [2] [nM] | Kb (Oryctolagus cuniculus [3]) [nM] | pA50 (Oryctolagus cuniculus [4]) | further results
CN(C)[C@H]1C[C@H](c2c[nH]c3ccc(CC4COC(=O)N4)cc32)C1 (stereo in doubt; 35) [listing 1 of 2 here] |  |  |  | 5.15 | 
CN1C(=O)OCC1Cc1ccc2[nH]cc([C@H]3C[C@H](N(C)C)C3)c2c1 (stereo in doubt; 30) [listing 2 of 2 here] | 204 | 100 |  |  | 
CN(C)[C@H]1C[C@H](Cc2c[nH]c3ccc(C[C@H]4COC(=O)N4)cc23)C1 | 141 | 28.8 | 1860 |  | 
CNS(=O)(=O)Cc1ccc2[nH]cc([C@H]3C[C@H](N(C)C)C3)c2c1 | 275 | 191 |  | 5.25 | 
CN(C)[C@H]1C[C@H](c2c[nH]c3ccc(C(N)=O)cc32)C1 | 44.7 | 14.8 |  | 6.25 | 
Cc1nc(Cc2ccc3[nH]cc([C@H]4C[C@H](N(C)C)C4)c3c2)n[nH]1 | 3890 | 2040 | 6610 |  | 
CN(C)[C@H]1C[C@H](c2c[nH]c3ccc(CC(=O)NCc4ccccc4)cc32)C1 | 263 | 339 | 3890 |  | 
CN(C)[C@H]1C[C@H](c2c[nH]c3ccc(C(=O)NCc4ccccc4)cc32)C1 | 316 | 141 | 1260 |  | 
CN(C)[C@H]1C[C@H](c2c[nH]c3ccc(CC4COC(=O)N4)cc32)C1 (stereo in doubt; 31) [listing 2 of 2 here] |  |  |  | 4.95 | 
N[C@H]1C[C@H](c2c[nH]c3ccc(CC4COC(=O)N4)cc32)C1 (stereo in doubt; 24) |  |  |  | 5.8 | 
CNS(=O)(=O)Cc1ccc2[nH]cc(CCN(C)C)c2c1 |  |  |  |  | ED50 (Cavia porcellus [5]): 10 µg/kg; bioavailability [7]: 14%; pA50 (Oryctolagus cuniculus [8]): 6.6
CN(C)[C@H]1C[C@H](c2c[nH]c3ccc(CN4C(=O)CNC4=O)cc32)C1 | 6310 | 2450 | 9330 |  | 
CN(C)[C@H]1C[C@H](c2c[nH]c3ccc(CC(N)=O)cc32)C1 | 1350 | 724 | 16600 |  | 
CN(C)[C@H]1C[C@H](c2c[nH]c3ccc(CC4COC(=O)N4)cc32)C1 (stereo in doubt; 1) [listing 2 of 2 here] | 112 | 15.8 |  |  | bioavailability [9]: 35%; half-life [10]: 1.4 h; ED50 (Cavia porcellus [11]): ~0.01 µg/kg; bioavailability [7]: 41%; Vd [12]: 2.6 L/kg; IC50 [13]: 363 nM; clearance [14]: 40 mL/min/kg; IC50 [15]: 3550 nM
CN1C(=O)OCC1Cc1ccc2[nH]cc([C@H]3C[C@H](N(C)C)C3)c2c1 (stereo in doubt; 34) [listing 2 of 2 here] | 97.7 | 57.5 |  |  | 
Cc1noc(-c2ccc3[nH]cc([C@H]4C[C@H](N(C)C)C4)c3c2)n1 | 832 | 562 | 955 |  | 
CN(C)[C@H]1C[C@H](c2c[nH]c3ccc(CC4COC(=O)N4)cc32)C1 (stereo in doubt; 35) [listing 2 of 2 here] | 162 | 100 |  |  | 

— ChEMBL document CHEMBL1134844 (J Med Chem, 2001)
